Results of several laboratories.
Lines come from different studies, so protocols differ.
Target: Delta-type opioid receptor (OPRD1, Homo sapiens, UniProt P41143)

| Structure (SMILES) | assay | system | conditions | measurement | value |
| --- | --- | --- | --- | --- | --- |
| COCc1c(-c2cc3cc(C)cc(OC)c3s2)c2c(N)ncnn2c1CN1CCNC(=O)C1 | ligand displacement, radioligand |  | 10 µM | inhibition | 16% |
| Clc1ccc2c(C3CCN(CCc4c[nH]c5ccccc45)CC3)c[nH]c2c1 | ligand displacement, radioligand |  | 10 µM | inhibition | 35% |
| CC[C@@H]1CN2CC[C@@]3(O)C(=Nc4cccc(-c5ccoc5)c43)[C@@H]2C[C@@H]1/C(=C\OC)C(=O)OC | β-arrestin recruitment, agonist |  |  | Emax | > 100% |
| Nc1ncc(-c2nc(N3CCOCC3)nc(N3CCOCC3)n2)c(C(F)F)n1 | cell-free assay, radioligand |  | 10 µM | remaining signal | 103% |
| c1ccc(C(NCCNC(c2ccccc2)c2ccccc2)c2ccccc2)cc1 | ligand displacement |  | 10 µM | inhibition | 81% |
| Cc1cc(Nc2nccc(C)n2)cc(-c2cnc([C@@]3(O)CC[C@H](C(=O)O)C(C)(C)C3)s2)c1 | ligand displacement |  | 10 µM | inhibition | 12.8% |
| CC(C)N1CCC[C@H]1CNC(=O)c1cn(C2CCCC2)c(=O)c2c1c1ccccc1n2C | ligand displacement, radioligand |  | 10 µM | inhibition | 6% |
| CC1(C)SSC(C)(C)[C@@H](NC(=O)[C@@H](N)Cc2ccc(O)cc2)C(=O)NCC(=O)N[C@@H](Cc2ccccc2)C(=O)N2CCN(CC2)C(=O)[C@H](Cc2ccccc2)NC(=O)CNC(=O)[C@@H]1NC(=O)[C@@H](N)Cc1ccc(O)cc1 | cAMP, agonist, luciferase | HEK293 |  | Emax | 206% |
| CCN(CC)CCCC[C@H](NC(=O)[C@H](CC(C)C)NC(=O)[C@H](C)NC(=O)[C@H](Cc1ccccc1)NC(=O)c1ccc(C(C)(C)C)cc1)C(=O)N[C@@H](CO)C(=O)OC | ligand displacement, radioligand |  | 10 µM | remaining binding | 71.4% |
| CC[C@@H]1CN2CC[C@@]3(O)C(=Nc4cccc(-c5ccccc5)c43)[C@@H]2C[C@@H]1/C(=C\OC)C(=O)OC | β-arrestin recruitment, agonist |  |  | Emax | > 100% |
| C[C@H](C(=O)N[C@H]1COc2ccccc2[C@@H]1S(C)(=O)=O)c1ccc(F)cc1 | ligand displacement |  | 10 µM | inhibition | 1% |
| O=C(c1ccc(F)cc1)N1CC(COc2ccc(Br)cc2)(C(=O)O)C1 | cell-free assay |  | 10 µM | inhibition | -5.22% |
